Laboratory results reported in ChEMBL document CHEMBL1149096 (J Med Chem, 2004).
Several values for one entry are separate records, joined by “and”; a condition that tells them apart may be missing. Equal entries are not always repeated. Activity calls are given as the source filed them.

Assays:
Mu-type opioid receptor [1] = biological target: T1, Mu-type opioid receptor (Cavia porcellus, UniProt P97266); assay: Agonistic activity towards Opioid receptor mu 1 was determined in [35S]GTP-gamma-S, binding assay in guinea pig caudate; g = not active as an agonist; format: functional
How it was run: (§1)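 Guinea pig caudate membranes (10-20 µg protein) incubated 3 h at 22 °C in Tris-HCl pH 7.4 containing 100 mM NaCl, 10 mM MgCl2, 1 mM EDTA, 100 µM GDP and 0.05-0.1 nM [35S]GTP-γ-S, then filtered and counted. Nonspecific binding defined with 10 µM GTP-γ-S. Site isolation used CTAP, nor-BNI, NTI or TIPP. […] Three experiments pooled; logistic fit.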

[2] = biological target: T2, Kappa-type opioid receptor (Cavia porcellus, UniProt P41144); assay: Inhibitory concentration required for 50% inhibition of antagonism towards Opioid receptor kappa 1 in [35S]GTP-gamma-S, binding assay in guinea pig caudate; format: functional
Cavia porcellus [3] = organism: Cavia porcellus; assay: Selectivity given as ratio of kappa receptor to delta receptor
[4] = biological target: T2, Kappa-type opioid receptor; assay: Agonistic activity towards Opioid receptor kappa 1 was determined in [35S]GTP-gamma-S, binding assay in guinea pig caudate; format: functional; how it was run: as §1
Cavia porcellus [5] = organism: Cavia porcellus; details: Ileum, filed as agonist
[6] = biological target: Opioid receptors; mu & delta (Rattus norvegicus) (UniProt P33533+P33535); assay: Selectivity given as ratio of mu receptor to delta receptor; format: protein assay
[7] = biological target: Delta-type opioid receptor (Mus musculus) (UniProt P32300); details: Vas deferens; filed as agonist
Mu-type opioid receptor [8] = biological target: T1, Mu-type opioid receptor; assay: Inhibitory concentration for inhibition of Opioid receptor mu 1 induced contractions in guinea pig ileum (GPI) smooth muscle assays; format: functional, tissue-based
How it was run: (§2)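 Electrically stimulated MVD (male ICR mice, 25-40 g) and GPI longitudinal muscle myenteric plexus strips (male Hartley guinea pigs, 250-500 g). Baths held 37 °C oxygenated Krebs bicarbonate (Mg-free for MVD), tension 1 g GPI / 0.5 g MVD. Stimulation 0.1 Hz, 0.4 ms pulses (2 ms MVD), supramaximal voltage. IC50 from two to four tissues by nonlinear least squares.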

Mus musculus [9] = organism: Mus musculus; assay: Antinociceptive effect was determined at 100 nM in mouse; format: functional
Mu-type opioid receptor [10] = biological target: T1, Mu-type opioid receptor; assay: Apparent binding affinity of compound was determined by antagonism towards Opioid receptor mu 1 in [35S]GTP-gamma-S, binding assay in guinea pig caudate; format: functional
[11] = biological target: Delta-type opioid receptor (Rattus norvegicus, UniProt P33533); assay: Binding affinity at opioid receptor delta 1 by displacement of [3H]DADLE in rat brain membrane; format: cell membranes
[12] = biological target: Mu-type opioid receptor (Cavia porcellus) (UniProt P97266); details: Ileum, filed as agonist
[13] = biological target: Delta-type opioid receptor (Mus musculus) (UniProt P32300); assay: Agonist activity by the maximum response towards opioid receptor delta 1 induced contractions in mouse vas deferens (MVD) smooth muscle contraction assays; format: functional, tissue-based
How it was run: as §2, with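 “voltage. […]” for “voltage.”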

Mus musculus [14] = organism: Mus musculus; assay: Antinociceptive effect was determined at 300 nM in mouse; format: functional
[15] = biological target: T2, Kappa-type opioid receptor; assay: Agonistic activity towards Opioid receptor kappa 1 was determined in [35S]GTP-gamma-S, binding assay in guinea pig caudate; g = not active as an agonist; format: functional; how it was run: as §1
[16] = biological target: Delta-type opioid receptor (Mus musculus) (UniProt P32300); details: Vas deferens
Mus musculus [17] = organism: Mus musculus; assay: Antinociceptive effect was determined by the ability to exhibit 80% reduction of naloxone induced sensitivity; Partial; format: functional, organism-based
[18] = biological target: T2, Kappa-type opioid receptor; assay: Binding affinity at Opioid receptor kappa 1 by displacement of [3H]U-69593 in guinea pig brain membranes; format: cell membranes, Membrane
[19] = biological target: Delta-type opioid receptor (Mus musculus) (UniProt P32300); details: Vas deferens; filed as agonist; remark: listed apart in the source
Mus musculus [20] = organism: Mus musculus; assay: Antinociceptive effect was determined by the ability to exhibit 80% reduction of naloxone induced sensitivity; No; format: functional, organism-based
[21] = biological target: T2, Kappa-type opioid receptor; assay: Apparent binding affinity of compound was determined by antagonism towards Opioid receptor kappa 1 in [35S]GTP-gamma-S, binding assay in guinea pig caudate; format: functional
Mu-type opioid receptor [22] = biological target: T1, Mu-type opioid receptor; assay: Agonistic activity towards Opioid receptor mu 1 was determined in [35S]GTP-gamma-S, binding assay in guinea pig caudate; format: functional; how it was run: as §1
Mus musculus [23] = assay: Analgesic activity was calculated at time of peak drug effect when administered (icv) in mouse warm-water tail withdrawal assay; format: functional
How it was run: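 Male ICR mice dosed icv (5 µL; water or 100% DMSO) under light ether anaesthesia. 55 °C warm-water tail withdrawal read at 10-180 min, cutoff 10 s. %MPE = 100 × (test − control)/(cutoff − control). A50 and 95% CI taken at peak effect by linear regression.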

Mu-type opioid receptor [24] = biological target: T1, Mu-type opioid receptor; assay: Apparent binding affinity of compound was determined by antagonism towards Opioid receptor mu 1in [35S]GTP-gamma-S, binding assay in guinea pig caudate; i = could not be calculated because of agonist activity; format: functional
Mus musculus [25] = organism: Mus musculus; assay: Antinociceptive effect was determined by the ability to exhibit 80% reduction of naloxone induced sensitivity; Yes; format: functional, organism-based
[26] = biological target: Mu-type opioid receptor (Cavia porcellus) (UniProt P97266); details: Ileum, filed as agonist; remark: listed apart in the source
[27] = biological target: Delta-type opioid receptor (Mus musculus) (UniProt P32300); details: Vas deferens; filed as agonist; remark: listed apart in the source
Mu-type opioid receptor [28] = biological target: Mu-type opioid receptor (Rattus norvegicus, UniProt P33535); assay: Binding affinity at Opioid receptor mu 1 by displacement of [3H]DAMGO in rat brain membrane; format: cell membranes
[29] = biological target: Mu-type opioid receptor (Cavia porcellus) (UniProt P97266)
Mu-type opioid receptor [30] = biological target: T1, Mu-type opioid receptor; assay: Antagonism of compound towards Opioid receptor mu 1 was determined using PL-017 in guinea pig ileum (GPI) smooth muscle contraction assays; d = agonist effect was observed; format: functional, tissue-based

T1 sequence (P97266 whole entry): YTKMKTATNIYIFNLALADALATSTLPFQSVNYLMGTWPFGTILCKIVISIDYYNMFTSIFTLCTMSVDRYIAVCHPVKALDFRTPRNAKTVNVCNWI
Mu-type opioid receptor (Cavia porcellus), sequence (P97266 whole entry): as above
Delta-type opioid receptor (Mus musculus), sequence (P32300 whole entry): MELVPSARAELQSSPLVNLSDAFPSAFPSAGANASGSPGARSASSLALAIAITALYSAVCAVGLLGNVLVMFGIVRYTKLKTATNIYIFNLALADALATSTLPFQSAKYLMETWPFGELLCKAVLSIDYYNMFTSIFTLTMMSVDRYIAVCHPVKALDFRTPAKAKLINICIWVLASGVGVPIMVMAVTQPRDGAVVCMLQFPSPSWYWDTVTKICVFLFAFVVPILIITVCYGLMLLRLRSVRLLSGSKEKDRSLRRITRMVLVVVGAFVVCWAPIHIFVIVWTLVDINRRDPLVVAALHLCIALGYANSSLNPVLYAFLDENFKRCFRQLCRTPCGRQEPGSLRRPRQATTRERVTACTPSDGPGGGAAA
T2 sequence (P41144 whole entry): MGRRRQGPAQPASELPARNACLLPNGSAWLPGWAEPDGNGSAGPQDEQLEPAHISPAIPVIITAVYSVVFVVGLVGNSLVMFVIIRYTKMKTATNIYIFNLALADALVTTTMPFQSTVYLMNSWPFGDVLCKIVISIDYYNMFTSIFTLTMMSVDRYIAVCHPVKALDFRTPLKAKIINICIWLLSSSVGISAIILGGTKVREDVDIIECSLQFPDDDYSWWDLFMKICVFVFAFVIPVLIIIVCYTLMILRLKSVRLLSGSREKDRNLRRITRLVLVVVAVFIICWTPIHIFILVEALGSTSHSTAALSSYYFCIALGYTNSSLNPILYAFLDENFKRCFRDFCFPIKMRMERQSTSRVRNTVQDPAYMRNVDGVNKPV
Opioid receptors; mu & delta (Rattus norvegicus), sequence (P33533 whole entry, looked up): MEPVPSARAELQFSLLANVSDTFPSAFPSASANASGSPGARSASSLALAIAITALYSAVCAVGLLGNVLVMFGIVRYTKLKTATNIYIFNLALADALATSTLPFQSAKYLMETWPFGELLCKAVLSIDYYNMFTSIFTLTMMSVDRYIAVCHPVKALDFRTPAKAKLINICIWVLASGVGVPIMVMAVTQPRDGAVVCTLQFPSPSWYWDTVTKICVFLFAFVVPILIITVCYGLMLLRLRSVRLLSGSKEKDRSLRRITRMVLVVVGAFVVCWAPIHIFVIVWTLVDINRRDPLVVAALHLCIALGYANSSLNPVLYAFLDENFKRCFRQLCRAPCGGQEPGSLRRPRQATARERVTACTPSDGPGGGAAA
Opioid receptors; mu & delta (Rattus norvegicus), sequence (P33535 whole entry, looked up): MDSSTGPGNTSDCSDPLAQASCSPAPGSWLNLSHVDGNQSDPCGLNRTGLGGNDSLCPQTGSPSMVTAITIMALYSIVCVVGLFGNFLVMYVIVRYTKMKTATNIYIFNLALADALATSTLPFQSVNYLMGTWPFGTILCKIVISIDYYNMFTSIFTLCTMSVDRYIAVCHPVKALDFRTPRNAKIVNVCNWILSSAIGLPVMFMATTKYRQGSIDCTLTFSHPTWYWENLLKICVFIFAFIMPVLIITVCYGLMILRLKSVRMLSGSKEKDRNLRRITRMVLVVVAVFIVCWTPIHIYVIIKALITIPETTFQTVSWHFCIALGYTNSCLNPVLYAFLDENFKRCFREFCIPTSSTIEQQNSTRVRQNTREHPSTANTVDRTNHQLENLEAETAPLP
Delta-type opioid receptor, sequence (P33533 whole entry): as the sequence (P33533 whole entry, looked up) above
Mu-type opioid receptor (Rattus norvegicus, UniProt P33535), sequence (P33535 whole entry): as the sequence (P33535 whole entry, looked up) above

Compound: CN1CC[C@]23c4c5ccc(O)c4O[C@H]2c2ncc(-c4ccc(Cl)c(Cl)c4)cc2C[C@H]3[C@H]1C5
- EC50 (Mu-type opioid receptor [1]; read-out: EC50): 1310 nM
- Ki [2]: 4770 nM
- Ratio (Cavia porcellus [3]): 75
- EC50 [4]: Not Active
- Ke (Cavia porcellus [5]): Agonist
- Ratio [6]: 25
- Ke [7]: Agonist
- IC50 (Mu-type opioid receptor [8]): 447 nM
- Activity (Mus musculus [9]): 44%
- Ki (Mu-type opioid receptor [10]): > 1000 nM

Compound: CN1CC[C@]23c4c5ccc(O)c4O[C@H]2c2ncc(-c4ccc(Cl)cc4)cc2C[C@@]3(O)[C@H]1C5
- EC50 (Mu-type opioid receptor [1]): Not Active
- Ki [11]: 3.9 nM
- Ke [12]: Agonist
- Response [13]: 58%
- Ratio (Cavia porcellus [3]): 120
- Activity (Mus musculus [14]): 43%
- EC50 [15]: Not Active
- Ke [16]: 38.2
- Ratio [6]: 59
- Activity (Mus musculus [17]): Weak activity

Compound: Oc1ccc2c3c1O[C@H]1c4[nH]c5ccccc5c4C[C@@]4(O)[C@@H](C2)N(CC2CC2)CC[C@]314 [NALTRINDOLE]
- EC50 (Mu-type opioid receptor [1]): Not Active
- Ki [11]: 1.6 nM
- Response [13]: 16% and 18%
- EC50 [15]: Not Active
- Ki [18]: 75 nM

Compound: CN1CC[C@]23c4c5ccc(O)c4O[C@H]2c2ncc(-c4ccccc4)cc2C[C@@]3(O)[C@H]1C5
- Ke [12]: Agonist
- Ratio (Cavia porcellus [3]): 124
- EC50 [15]: Not Active
- Ke [19]: Agonist
- Activity (Mus musculus [20]): inactive
- Ratio [6]: 9
- Ki [21]: > 1000 nM
- IC50 (Mu-type opioid receptor [8]): 211 nM
- EC50 (Mu-type opioid receptor [22]; read-out: EC50): 660 nM
- Activity (Mus musculus [9]): 64%
- Ki (Mu-type opioid receptor [10]): > 1000 nM

Compound: CN1CC[C@]23c4c5ccc(O)c4O[C@H]2c2ncc(-c4ccc(Cl)cc4)cc2C[C@H]3[C@H]1C5
- A50 (Mus musculus [23]): 42.8 nM
- EC50 (Mu-type opioid receptor [1]; read-out: EC50): 900 nM
- Ki (Mu-type opioid receptor [24]): Agonist
- Ratio (Cavia porcellus [3]): 18
- EC50 [4]: Not Active
- Ke [16]: 21.9 nM
- Activity (Mus musculus [25]): Active
- Ratio [6]: 34
- Ke [26]: Agonist
- IC50 (Mu-type opioid receptor [8]): 177 nM

Compound: CN1CC[C@]23c4c5ccc(O)c4O[C@H]2c2ncccc2C[C@H]3[C@H]1C5
- Ratio (Cavia porcellus [3]): 8
- EC50 [15]: Not Active
- Activity (Mus musculus [20]): inactive
- Ratio [6]: 1.6
- Ke [27]: Agonist
- Ke [26]: Agonist
- Ki [21]: > 1000 nM
- IC50 (Mu-type opioid receptor [8]): 67.7 nM
- EC50 (Mu-type opioid receptor [22]; read-out: EC50): 3000 nM
- Activity (Mus musculus [9]): 75%
- Ki (Mu-type opioid receptor [10]): > 1000 nM

Compound: CN1CC[C@]23c4c5ccc(O)c4O[C@H]2c2ncc(-c4ccc(Br)cc4)cc2C[C@@]3(O)[C@H]1C5
- Ki [11]: 4 nM
- Ratio (Cavia porcellus [3]): 108
- Ki [18]: 432 nM
- Ratio [6]: 49
- Ki (Mu-type opioid receptor [28]): 196 nM

Compound: CN1CC[C@]23c4c5ccc(O)c4O[C@H]2c2ncc(-c4ccccc4)cc2C[C@H]3[C@H]1C5
- Ke [29]: inactive
- Ratio (Cavia porcellus [3]): 43
- EC50 (Mu-type opioid receptor [30]): 1030 nM
- Activity (Mus musculus [25]): Active
- Ratio [6]: 13
- Ke [27]: Agonist
- Ki [21]: > 1000 nM
- IC50 (Mu-type opioid receptor [8]): 98.7 nM
- EC50 (Mu-type opioid receptor [22]): Not Active
- Activity (Mus musculus [9]): 48%
- Ki (Mu-type opioid receptor [10]): > 1000 nM

Compound: C[C@@H](NC(=O)[C@@H](N)Cc1ccc(O)cc1)C(=O)NCC(=O)N(C)[C@@H](Cc1ccccc1)C(=O)NCCO [DAMGO]
- Ki [11]: 469 nM
- Ki [18]: 5820 nM

Compound: COc1ccc2c3c1O[C@H]1c4ncc(-c5ccc(Br)cc5)cc4C[C@@]4(O)[C@@H](C2)N(C)CC[C@]314
- Ki [11]: 23 nM
- Ratio (Cavia porcellus [3]): 320
- Ki [18]: 7370 nM
- Ratio [6]: 82
- Ki (Mu-type opioid receptor [28]): 1890 nM
